Several values for one entry are separate records, joined by “and”; a condition that tells them apart may be missing. Identical values can stand only once.
Tests used:
[1] = biological target: D2 dopamine receptors (transfected HEK cells) (Homo sapiens, UniProt P14416); experiment: Whole cell forskolin-dependent adenylyl cyclase inhibition assay, D2; assay type: cell-based; settings: intrinsic activity
Summary of the method: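 Transfected HEK cells were prelabelled with 2,8-3H-adenine in serum-free medium for 75 min at 37 °C. They were then incubated with test compound in serum-free medium containing 0.1 mM 3-isobutyl-1-methylxanthine for 20 min at 37 °C. The reaction was stopped with a solution of 10% trichloroacetic acid and 1 mM cyclic AMP, and accumulated 3H-cyclic AMP was measured.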

[2] = biological target: human D3 dopamine receptors expressed in HEK 293 cells (Homo sapiens, UniProt P35462); experiment: Dopamine receptor filtration binding assay, [125I]-IABN competition, D3; settings: for D3 (Ki): mean Ki ± S.E.M., [125I]-IABN, HEK 293 membranes, unit printed in b5 only
[3] = biological target: D3 dopamine receptors (transfected HEK cells) (Homo sapiens, UniProt P35462); experiment: Whole cell forskolin-dependent adenylyl cyclase inhibition assay, D3; assay type: cell-based; settings: for Functional classification at D3 dopamine receptors: compared to quinpirole; for %IA D3: intrinsic activity, compared to the full agonist quinpirole
D3 dopamine receptors (transfected HEK cells), sequence (P35462 whole entry): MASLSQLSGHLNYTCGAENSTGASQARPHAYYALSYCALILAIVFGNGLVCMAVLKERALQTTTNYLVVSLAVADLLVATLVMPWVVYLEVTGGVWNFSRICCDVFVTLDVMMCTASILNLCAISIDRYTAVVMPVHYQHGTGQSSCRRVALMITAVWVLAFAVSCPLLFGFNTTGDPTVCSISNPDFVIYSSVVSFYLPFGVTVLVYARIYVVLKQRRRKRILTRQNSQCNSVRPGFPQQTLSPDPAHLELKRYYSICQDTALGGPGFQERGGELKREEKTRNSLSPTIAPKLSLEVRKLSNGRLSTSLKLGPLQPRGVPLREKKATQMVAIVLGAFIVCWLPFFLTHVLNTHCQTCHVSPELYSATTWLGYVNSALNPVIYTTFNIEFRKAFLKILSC

D2 dopamine receptors (transfected HEK cells), sequence (P14416 whole entry): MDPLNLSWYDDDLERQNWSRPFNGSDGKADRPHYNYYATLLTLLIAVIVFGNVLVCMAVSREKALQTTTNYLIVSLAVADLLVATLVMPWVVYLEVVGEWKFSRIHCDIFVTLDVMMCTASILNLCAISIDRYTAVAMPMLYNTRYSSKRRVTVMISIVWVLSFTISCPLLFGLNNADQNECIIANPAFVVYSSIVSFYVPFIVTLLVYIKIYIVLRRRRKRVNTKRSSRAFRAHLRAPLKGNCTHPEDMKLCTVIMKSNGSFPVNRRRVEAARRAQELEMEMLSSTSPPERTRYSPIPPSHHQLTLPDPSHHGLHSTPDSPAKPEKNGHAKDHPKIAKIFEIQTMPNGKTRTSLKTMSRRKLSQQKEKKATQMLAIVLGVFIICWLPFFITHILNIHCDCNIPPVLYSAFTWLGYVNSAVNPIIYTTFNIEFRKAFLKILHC
human D3 dopamine receptors expressed in HEK 293 cells, sequence (P35462 whole entry): as the sequence (P35462 whole entry) above

%IA D2 [1]	D3 (Ki) [2]	Functional classification at D3 dopamine receptors [3]	D2:D3 selectivity ratio ([2]; selectivity for D3 versus D2 receptors)	%IA D3 [3]	SMILES
34 ± 3%	subnanomolar	weak partial agonist/antagonist	–	–	COc1ccccc1N1CCN(CCCCNC(=O)c2ccc(N(C)C)cc2)CC1 [Compound 6, 4-(dimethylamino)-N-(4-(4-(2-methoxyphenyl)piperazin-1-yl)butyl)benzamide]
35 ± 1%	subnanomolar	–	–	–	COc1ccccc1N1CCN(CCCCNC(=O)c2ccc(CCF)cc2)CC1 [Compound 7, 4-(2-fluoroethyl)-N-(4-(4-(2-methoxyphenyl)piperazin-1-yl)butyl)benzamide]
66.3 ± 1%	subnanomolar	partial agonist	23	64.5 ± 8.3% and 64.5 ± 8%	CN(C)c1ccc(C(=O)NCCCCN2CCN(c3ccccc3OCCF)CC2)cc1 [Compound 8, 4-(dimethylamino)-N-(4-(4-(2-(2-fluoroethoxy)phenyl)piperazin-1-yl)butyl)benzamide]
29.3 ± 7.3%	–	weak partial agonist	–	34.4 ± 1.7%	O=C(NCCCCN1CCN(c2ccccc2OCCF)CC1)c1ccc(-c2ccsc2)cc1 [Compound 9, N-(4-(4-(2-(2-fluoroethoxy)phenyl)piperazin-1-yl)butyl)-4-(thiophen-3-yl)benzamide]

— paper PMC3128788 (Nuclear medicine and biology, 2011)
